“Also recorded” adds a separate entry of the source.
Columns and labels:
I-A^g7 = test: Peptide binding to I-A^g7; design: species or system NOD mouse; conditions: inhibition of bio-pHEL (11 μM) binding to soluble I-A^g7, pH 5.6, overnight, 21°C, ELISA; average of two experiments (Fig. 6b,c)
In short: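 Soluble I-A^g7 carrying covalently linked pHEL, thrombin-treated to cleave the peptide linker. Diluted in PBS, captured on OX6-coated wells, washed. Bound probe detected with alkaline phosphatase–Extravidin and […]. Controls: mimotope peptide (positive), I-E^k-binding moth cytochrome c peptide (negative). Reported as percent of uninhibited probe binding.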

T cell clone BDC-2.5 = test: IFN-γ response of T cell clone BDC-2.5; format: cell-based, NOD mouse; conditions: ChgA-derived peptides 5–500 μM; two experiments, single measurements (Fig. 6a,c)
In short: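 Cultures held 2 × 10⁴ BDC-2.5 T cells and 2.5 × 10⁴ NOD peritoneal exudate cells as I-A^g7 APCs. Chromogranin A-derived peptides were added at 5–500 μM. Controls were beta cell tumor membrane preparation, a positive mimotope peptide and an irrelevant moth cytochrome c peptide. IFN-γ was measured by specific ELISA. Two experiments, single measurement per concentration. Stimulatory capacity was calculated relative to the reference peptide.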

BDC T cell clones [1] = test: In vitro activation of the BDC T cell clones; format: cell-based, NOD mouse
In short: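 The three BDC clones (2 × 10⁴ responder cells each) were cultured with 2.5 × 10⁴ NOD peritoneal exudate cells as APCs. Soluble synthetic test peptides were titrated alongside a mimotope peptide and beta cell tumor membrane preparation as the control antigen. IFN-γ (ng/ml) was measured by specific ELISA. At least two separate experiments, single measurement at each peptide concentration.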

BDC T cell clones [2] = conditions: presented in the context of I-A^g7; cited from earlier work

| Substance | Binding to I-A^g7 (I-A^g7) | Stimulatory activity on BDC-2.5 (IFN-γ response) (T cell clone BDC-2.5) | also measured |
| --- | --- | --- | --- |
| ED9: WD5 extended by the same 4 amino acids at the N-terminus (EDKRWSRMD) | did not bind to I-A^g7 | failed to stimulate BDC-2.5 |  |
| EE18: WE14 extended by 4 amino acids at the N-terminus (EDKRWSRMDQLAKELTAE) | no effect on I-A^g7 binding | eliminated the BDC-2.5 response |  |
| RLGLWVRME [pS3] |  |  | Potency in activating the BDC clones relative to WE14 (BDC T cell clones [1]; pS3 vs synthetic WE14): at least 1000 fold |
| WA8: C-terminal truncation of WE14 (WSRMDQLA) |  | decreasing stimulatory activity |  |
| WL11: WE14 truncated by 3 C-terminal amino acids (WSRMDQLAKEL) | reduced binding to a level indistinguishable from the negative control peptide | decreasing stimulatory activity |  |
| WSRMD [WD5] |  | lacked any stimulatory activity |  |
| WSRMDQLAKELTAE [WE14] | bound to I-A^g7, although not nearly as well as the pS3 mimotope; also recorded: bound I-A^g7 |  | Activation of the BDC T cell clones (BDC T cell clones [1]; in vitro, presented by I-A^g7 APCs): activated the ChgA-specific T cell clones in vitro; also recorded: potently stimulated all three of the BDC clones; also recorded: the clones were activated; Potency relative to beta cell (tumor) antigen preparation (BDC T cell clones [1]; synthetic WE14 vs β-Mem): considerably less potent than the antigen preparation from the beta cell adenoma tumor |
| insulin: insulin, to which the BDC clones are not responsive |  |  | Response of BDC clones in vitro (BDC T cell clones [2]): not responsive |
